Columns and labels:
Enterococcus faecium = test: In vitro activity against Enterococcus faecium (ATCC 8043).; assay type: functional
Method in brief: (§1)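 MIC determined by agar dilution on brain-heart infusion agar under aerobic conditions.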

[1] = tested on: Bacteroides thetaiotaomicron; test: In vitro activity against Bacteroides thetaiotaomicron (SFM2975-2); assay type: functional
Method in brief: (§2)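 MIC determined under anaerobic conditions on Wilkins-Chalgren agar.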

Pseudomonas aeruginosa [2] = test: In vitro activity against Pseudomonas aeruginosa (A5007).; assay type: functional; method in brief: as §1
Prevotella bivia = test: In vitro activity against Bacteroides bivius(B 6140); assay type: functional; method in brief: as §2
Mus musculus [3] = test: In vivo activity against Pseudomonas aeruginosa A5007 (100X LD50), administered po( each compound tested at 3 doses with 10 animals); assay type: functional
Method in brief: (§3)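 Mice were challenged intraperitoneally with the organism. The compound was given orally as a total dose split into equal portions at 1 and 5 h post-infection. Three doses were used, with 10 animals per dose.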

Mus musculus [4] = test: In vivo activity against Pseudomonas aeruginosa A5007 (100X LD50), administered sc( each compound tested at 3 doses with 10 animals); assay type: functional
Method in brief: (§4)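 Mice were challenged intraperitoneally with the organism. The compound was given subcutaneously as a total dose split into equal portions at 1 and 5 h post-infection. Three doses were used, with 10 animals per dose.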

Pseudomonas aeruginosa [5] = test: In vitro activity against Pseudomonas aeruginosa (BMH10); assay type: functional; method in brief: as §1
[6] = Solubility in aqueous media 0.15Nacetate, pH 6.1; assay type: physicochemical; conditions: 0.15 N acetate, read-out: S
[7] = Solubility in aqueous media urine, pH 5.7; assay type: physicochemical; conditions: read-out: S
Escherichia coli = test: In vitro activity against Escherichia coli Juhl; assay type: functional
Method in brief: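 MIC for aerobic bacteria, measured on brain-heart infusion agar.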

Bacteroides fragilis [8] = test: In vitro activity against Bacteroides fragilis (SFM2975-7); assay type: functional; method in brief: as §2
[9] = tested on: Bacteroides thetaiotaomicron; test: In vitro activity against Bacteroides thetaiotaomicron (ATCC 29741); assay type: functional; method in brief: as §2
Bacteroides fragilis [10] = test: In vitro activity against Bacteroides fragilis (SFM2929-1); assay type: functional; method in brief: as §2
Peptostreptococcus sp. = test: In vitro activity against Peptostreptococcus sp.(TB-11); assay type: functional, peptostreptococcus s
Method in brief: (§5)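 MIC for anaerobic bacteria, measured on Wilkins-Chalgren agar.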

Mus musculus [11] = test: In vivo activity against Escherichia coli Juhl(100X LD50), when administered sc(each compound tested at 3 doses with 10 animals); assay type: functional; method in brief: as §4
Burkholderia cepacia = test: In vitro activity against Pseudomonas cepacia (296I); assay type: functional; method in brief: as §1
Thomasclavelia ramosa = test: In vitro activity against Clostridium romosum (7); assay type: functional
Cutibacterium acnes = test: In vitro activity against Propionibacterium acnes (132); assay type: functional; method in brief: as §2
[12] = Solubility in aqueous media 0.15 N phosphate, pH 5.6; assay type: physicochemical; conditions: read-out: S
Mus musculus [13] = test: In vivo activity against Staphylococcus aureus NCTC 10649, administered sc ( each compound tested at 3 doses with 10 animals); assay type: functional; method in brief: as §4
Phocaeicola vulgatus = test: In vitro activity against Bacteroides vulgatus(SFBC 2375); assay type: functional; method in brief: as §2
Pseudomonas aeruginosa [14] = test: In vitro activity against Pseudomonas aeruginosa (K799/WT).; assay type: functional; method in brief: as §1
Hoylesella loescheii = test: In vitro activity against Bacteroides loescheii (ATCC 15930).; assay type: functional; method in brief: as §2
Mus musculus [15] = test: In vivo activity against Escherichia coli Juhl(100X LD50), when administered po(each compound tested at 3 doses with 10 animals); assay type: functional; method in brief: as §3
Acinetobacter sp. = test: In vitro activity against Acinetobacter sp.(CMX 669).; assay type: functional; method in brief: as §1
Klebsiella aerogenes = test: In vitro activity against Enterobacter aerogenes (ATCC 13048).; assay type: functional; method in brief: as §1
Staphylococcus aureus [16] = test: In vitro activity against Staphylococcus aureus(45); assay type: functional; method in brief: as §1
Klebsiella pneumoniae = test: In vitro activity against Klebsiella pneumoniae (ATCC 8045).; assay type: functional; method in brief: as §1
[17] = Solubility in aqueous media Ringer''s buffer, pH 7.4; assay type: physicochemical
Clostridioides difficile = test: In vitro activity against Clostridium difficile (ATCC 17857); assay type: functional
Streptococcus pyogenes [18] = test: In vitro activity against Streptococcus pyogenes (2548 INDUC).; assay type: functional; method in brief: as §1
Streptococcus pyogenes [19] = test: In vitro activity against Streptococcus pyogenes(930 CONST).; assay type: functional; method in brief: as §1
Clostridium perfringens = test: In vitro activity against Clostridium perfringens (SFBC 2026); assay type: functional; method in brief: as §5
[20] = tested on: Bacteroides thetaiotaomicron; test: In vitro activity against Bacteroides thetaiotaomicron (ATCC 29742); assay type: functional; method in brief: as §2
[21] = tested on: Prevotella melaninogenica; test: In vitro activity against Bacteroides melaninogenicus (ATCC 25845).; assay type: functional; method in brief: as §2
Staphylococcus aureus [22] = test: In vitro activity against Staphylococcus aureus(ATCC 6538P); assay type: functional; method in brief: as §1
Streptococcus agalactiae = test: In vitro activity against Streptococcus agalactiae (CMX 508).; assay type: functional; method in brief: as §1

## Cl.N[C@H]1CCN(c2nc3c(cc2F)c(=O)c(C(=O)O)cn3-c2ccc(F)cc2F)C1
Enterococcus faecium
  MIC: 0.1 µg/mL
[1]
  MIC: 1 µg/mL
Pseudomonas aeruginosa [2]
  MIC: 0.1 µg/mL
Prevotella bivia
  MIC: 0.5 µg/mL
Mus musculus [3]
  ED50: 11.5 mg/kg
Mus musculus [4]
  ED50: 19.1 mg/kg
Pseudomonas aeruginosa [5]
  MIC: 0.05 µg/mL
[6]
  solubility: 4.1 µg/mL
[7]
  solubility: 27.5 µg/mL
Escherichia coli
  MIC: 0.02 µg/mL
Bacteroides fragilis [8]
  MIC: 0.5 µg/mL
[9]
  MIC: 0.5 µg/mL
Bacteroides fragilis [10]
  MIC: 0.25 µg/mL
Peptostreptococcus sp.
  MIC: 0.25 µg/mL
Mus musculus [11]
  ED50: 0.2 mg/kg
Burkholderia cepacia
  MIC: 3.1 µg/mL
Thomasclavelia ramosa
  MIC: 0.5 µg/mL
Cutibacterium acnes
  MIC: 2 µg/mL
[12]
  solubility: 4.3 µg/mL
Mus musculus [13]
  ED50: 0.4 mg/kg
Phocaeicola vulgatus
  MIC: 0.25 µg/mL
Pseudomonas aeruginosa [14]
  MIC: 0.1 µg/mL
Hoylesella loescheii
  MIC: 1 µg/mL
Mus musculus [15]
  ED50: 0.8 mg/kg
Acinetobacter sp.
  MIC: 0.05 µg/mL
Klebsiella aerogenes
  MIC: 0.05 µg/mL
Staphylococcus aureus [16]
  MIC: 0.1 µg/mL
Klebsiella pneumoniae
  MIC: 0.01 µg/mL
[17]
  solubility: 13 µg/mL
Clostridioides difficile
  MIC: 1 µg/mL
Streptococcus pyogenes [18]
  MIC: 0.1 µg/mL
Streptococcus pyogenes [19]
  MIC: 0.1 µg/mL
Clostridium perfringens
  MIC: 0.12 µg/mL
[20]
  MIC: 0.5 µg/mL
[21]
  MIC: 0.5 µg/mL
Staphylococcus aureus [22]
  MIC: 0.02 µg/mL
Streptococcus agalactiae
  MIC: 0.2 µg/mL

— ChEMBL document CHEMBL1124180, “Asymmetric synthesis and properties of the enantiomers of the antibacterial agent 7-(3-aminopyrrolidin-1-yl)-1-(2,4-difluorophenyl)-1,4-dihydro-6- fluoro-4-oxo-1,8-naphthyridine-3-carboxylic acid hydrochloride” (J Med Chem, 1988)
